17 compounds from ChEMBL document CHEMBL4033681, “Lipase-catalyzed kinetic resolution as key step in the synthesis of enantiomerically pure σ ligands with 2-benzopyran structure” (Bioorg Med Chem, 2017) can be followed below.

For assay [1], the system named is Yarrowia lipolytica. The assay can be described thus: Inhibition of Yarrowia lipolytica DSM 1345 sterol-delta8/delta7-isomerase assessed as change in sterol pattern at 4 ug/ml after 48 hrs by GC-MS analysis. Put shortly:
(§1)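 Cellular assay in the model yeast Yarrowia lipolytica, with compounds at 4 µg/mL. Both growth and the sterol pattern were monitored as read-outs of fungal sterol-Δ8/Δ7-isomerase inhibition.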

Assay [2] relates to Yarrowia lipolytica. Put plainly: Growth inhibition of Yarrowia lipolytica DSM 1345 at 4 ug/ml. The assay is classed as functional. The procedure, abridged: as §1
Assay [3] addresses 3-beta-hydroxysteroid-Delta(8),Delta(7)-isomerase (Homo sapiens) (UniProt Q15125). The assay can be described thus: Inhibition of sterol-delta8/delta7-isomerase in human HL60 cells assessed as change in sterol pattern at 1 uM after 24 hrs. The assay is classed as cell-based. Put shortly:
(§2)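 HL-60 cells were screened for inhibition of post-squalene cholesterol-biosynthesis enzymes. Sterol pattern was checked at 1 µM test concentration, and cholesta-8,14-dienol accumulation was examined at 50 µM.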

For assay [4] the target is unchanged. The assay can be described thus: Inhibition of sterol-delta8/delta7-isomerase in human HL60 cells assessed as accumulation of cholesta-8,14-dienol at 50 uM after 24 hrs. It is filed as cell-based. Put shortly:
as §2

Assay [5] in a line: Displacement of [3H]-(+)-MK-801 from NMDA receptor PCP binding site in pig brain cortex membranes after 120 mins by microbeta scintillation counting method. It is filed as cell membranes, Sus scrofa. (Loss of bound radioactivity is the signal in a displacement assay; it reports binding, not function.)
Assay [6] deals with T1, Sigma intracellular receptor 2 (Rattus norvegicus, UniProt Q5U3Y7).
T1 sequence (Q5U3Y7 whole entry): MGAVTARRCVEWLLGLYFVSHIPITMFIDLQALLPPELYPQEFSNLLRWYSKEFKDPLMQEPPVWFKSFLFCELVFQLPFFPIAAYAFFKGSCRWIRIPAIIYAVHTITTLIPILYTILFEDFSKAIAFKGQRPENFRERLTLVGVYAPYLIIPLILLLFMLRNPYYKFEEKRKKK
Put plainly: Displacement of [3H]DTG from sigma-2 receptor in rat liver membranes after 120 mins by microbeta scintillation counting method. It is filed as cell membranes, Membrane.

Assay [7] deals with T2, Sigma intracellular receptor 2 (Rattus norvegicus) (UniProt Q5U3Y7).
T2 sequence (whole entry): T1 sequence (Q5U3Y7 whole entry)
The assay can be described thus: Displacement of [3H]DTG from sigma-2 receptor in rat liver membranes at 1 uM after 120 mins by microbeta scintillation counting method relative to control. The assay is classed as cell membranes. As to conditions: Membrane. The procedure, abridged:
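Rat liver homogenate was the receptor source, labelled with [³H]-di-o-tolylguanidine. Excess (+)-pentazocine was added to mask σ1 sites.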

In assay [8] the target is Sigma non-opioid intracellular receptor 1 (Cavia porcellus, UniProt Q60492). The assay can be described thus: Displacement of [3H]-(+)-pentazocine from sigma-1 receptor in guinea pig brain membranes after 120 mins by microbeta scintillation counting method. The assay is classed as cell membranes, Membrane.

SMILES strings stand for the structures. pIC50, pKi: −log10 of the molar value. The source made the active and inactive calls. The calls are words filed in the database; no cut-off is given here.

Chain of 3-beta-hydroxysteroid-Delta(8),Delta(7)-isomerase (Homo sapiens) (Q15125 whole entry): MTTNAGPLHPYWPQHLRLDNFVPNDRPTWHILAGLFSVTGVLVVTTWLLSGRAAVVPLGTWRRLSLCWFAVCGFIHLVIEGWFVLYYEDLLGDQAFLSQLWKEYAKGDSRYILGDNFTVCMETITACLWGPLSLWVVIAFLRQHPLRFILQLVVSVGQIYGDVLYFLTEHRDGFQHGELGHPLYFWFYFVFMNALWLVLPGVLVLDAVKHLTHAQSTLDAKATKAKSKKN
Chain of Sigma non-opioid intracellular receptor 1 (Q60492 whole entry): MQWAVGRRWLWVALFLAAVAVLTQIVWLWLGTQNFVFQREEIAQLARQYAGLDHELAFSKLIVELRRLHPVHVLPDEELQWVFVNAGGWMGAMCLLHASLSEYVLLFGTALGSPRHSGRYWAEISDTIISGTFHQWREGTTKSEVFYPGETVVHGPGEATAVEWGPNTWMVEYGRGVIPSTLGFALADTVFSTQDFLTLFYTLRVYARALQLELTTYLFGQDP

In general, inhibition refers to the share of the control response that was lost under treatment. Turning to `CCCCCCCCN1CCC2(CC1)OC(CCO)Cc1ccccc12` (racemic), the inhibition entry in assay [1] and in assay [3] was “inactive” in each case. The “growth inhibition (GI)” value in assay [2] was “inactive”. For the same compound, the inhibition result in assay [4] was “Active”.
As a reminder, the pIC50 is −log10 of the IC50, conventionally taken in molar units. Low readings indicate a large IC50, high ones a small IC50. The pKi is the negative decadic logarithm of the Ki, by convention in mol/L. Turning to `OCC[C@@H]1Cc2ccccc2C2(CCN(CC3CCCCC3)CC2)O1`, the pIC50 in assay [5] was < 5.00. In assay [6], this compound gave a pKi of 6.21.
Consider `COC(=O)C[C@@H]1Cc2ccccc2[C@H](CCN2CCCCC2)O1`, for which the inhibition in assay [7] was determined as 39%. For the same compound, the pIC50 in assay [5] was < 5.00. In assay [8], this compound had a pKi of 6.07.
With `OCC[C@H]1Cc2ccccc2C2(CCN(CCCc3ccccc3)CC2)O1`, the pIC50 in assay [5] was < 5.00. This compound showed a pKi in assay [6] of 5.91.
In the case of `COC(=O)C[C@@H]1Cc2ccccc2[C@H](CCN2CCC(c3ccccc3)CC2)O1`, the pIC50 in assay [5] was < 5.00. Besides, the pKi in assay [6] was 7.49; in assay [8] it was 7.37.
In the case of `OCC[C@@H]1Cc2ccccc2C2(CCN(CCCc3ccccc3)CC2)O1`, the pIC50 in assay [5] was < 5.00. In assay [6], this compound had a pKi of 6.28.
As to `OCC[C@H]1Cc2ccccc2C2(CCN(Cc3ccccc3)CC2)O1`, in assay [7], the inhibition was determined as 21%. The pIC50 in assay [5] was < 5.00.
Turning to `OCC[C@H]1Cc2ccccc2C2(CCN(CC3CCCCC3)CC2)O1`, in assay [5], the pIC50 was < 5.00. In assay [6], this compound gave a pKi of 6.29.
In the case of `OCC[C@@H]1Cc2ccccc2C2(CCN(Cc3ccccc3)CC2)O1`, in assay [7], the inhibition stood at 9%. The pIC50 in assay [5] is < 5.00.
Consider `OCCC1Cc2ccccc2C2(CCN(CCCc3ccccc3)CC2)O1` (racemic), for which the inhibition entry in assay [1] and in assay [3] was “inactive” throughout. Also, the “growth inhibition (GI)” value in assay [2] was “inactive”. In addition, the inhibition result in assay [4] is “Active”.
Consider `FCC[C@H]1OC2(CCN(Cc3ccccc3)CC2)c2ccccc21`, for which the pKi in assay [8] is 9.24.
With `CCCCCCCCN1CCC2(CC1)O[C@@H](CCO)Cc1ccccc12`, the pIC50 in assay [5] was < 5.00. In addition, the pKi in assay [6] is 7.17; in assay [8], 7.62.
`COC(=O)C[C@H]1Cc2ccccc2[C@@H](CCN2CCCCC2)O1` displayed an inhibition in assay [7] of 13%. Moreover, the pIC50 in assay [5] is < 5.00. This compound had a negative logarithm of the Ki (pKi) in assay [8] of 6.25.
As to `CCCCCCCCN1CCC2(CC1)O[C@H](CCO)Cc1ccccc12`, in assay [5], the pIC50 is < 5.00. For the same compound, the negative logarithm of the Ki (pKi) was 6.59 in assay [6] and 7.25 in assay [8].
Turning to `COC(=O)C[C@H]1Cc2ccccc2[C@@H](CCN2CCC(c3ccccc3)CC2)O1`, in assay [5], the pIC50 is < 5.00. Further, the pKi in assay [6] was 6.28; in assay [8], 7.48.
Consider `COC(=O)CC1Cc2ccccc2C(CCN2CCC(c3ccccc3)CC2)O1` (racemic), for which the inhibition result in assay [1] and in assay [3] was “inactive” throughout. Moreover, the “growth inhibition (GI)” value in assay [2] was “inactive”. In addition, the inhibition entry in assay [4] was “Active”.
With `FCC[C@@H]1OC2(CCN(Cc3ccccc3)CC2)c2ccccc21`, the pKi in assay [8] is 8.64.
